The experiment deals with Potassium channel subfamily K member 9 (Homo sapiens) (UniProt Q9NPC2). As to the kind of experiment: concentration-dependent blockade of KCNK9 channel – cell-based, round 4, SAR follow-up (AID 623887). As to conditions: HEK293-KCNK9 thallium flux, FluxOR fluorescence; for flux ratio, lower = inhibition: at 30 µM (top of the series). A digest of the protocol:
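System: Tetracycline-induced HEK293 cells stably expressing the KCNK9 channel | Also added: Potassium/thallium sulfate stimulus buffer (5x stock) | Doses: Concentration series | Schedule: 90 min dye loading, then 20 min compound preincubation at room temperature | Detection: Kinetic FluxOR fluorescence of thallium influx, 110 s after stimulus | Repeats: Replicate measurements at each compound concentration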

Values joined by “and” are separate entries in the source; they are usually repeats but may differ in a detail not shown here. Equal entries are not always repeated. Active and inactive are the calls of the source.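 Rule for the calls: active = blocks the KCNK9 potassium channel at some tested concentration and gives a dose response curve; inactive = the rest.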

Consider 23 compounds from PubChem BioAssay AID623887 (Johns Hopkins Ion Channel Center, 2012).

Potassium channel subfamily K member 9 (Homo sapiens), sequence (Q9NPC2 whole entry, looked up): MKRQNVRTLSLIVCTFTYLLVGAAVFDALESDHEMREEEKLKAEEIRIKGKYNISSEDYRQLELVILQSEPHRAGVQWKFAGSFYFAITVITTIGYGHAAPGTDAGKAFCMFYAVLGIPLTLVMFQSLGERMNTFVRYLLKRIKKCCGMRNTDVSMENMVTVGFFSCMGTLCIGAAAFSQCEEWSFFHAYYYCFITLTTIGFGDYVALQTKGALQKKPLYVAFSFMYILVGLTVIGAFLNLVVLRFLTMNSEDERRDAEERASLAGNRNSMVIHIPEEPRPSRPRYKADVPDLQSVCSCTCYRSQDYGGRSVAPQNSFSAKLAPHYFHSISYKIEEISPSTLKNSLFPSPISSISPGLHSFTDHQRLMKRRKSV

In general, IC50 refers to the point on the concentration scale where inhibition reaches its midpoint. With `COc1cccc(-c2n[nH]c(=S)n2[C@H](C)C2CCCCC2)c1`, the IC50 was 3420 nM.

Regarding `CC(C1CC2CCC1C2)n1c(SCC(=O)N2CCN(C)CC2)nnc1-c1ccco1` (stereo not drawn), the 50% inhibitory concentration (IC50) was 28000 nM.

With `COc1ccc(CSc2nnc(-c3ccco3)n2C(C)C2CC3CCC2C3)cc1OC` (stereo not drawn), the IC50 is 547 nM.

`COc1ccc(C(=O)CCSc2nnc(-c3ccco3)n2C(C)C2CC3CCC2C3)cc1OC` (stereo not drawn): the IC50 is 663 nM.

For the compound `C[C@@H]([C@@H]1CC2CC[C@H]1C2)n1c(-c2ccsc2)n[nH]c1=S`, the IC50 is 146 nM and 544 nM.

`CC(C1C[C@H]2CCC1C2)n1c(-c2ccsc2)n[nH]c1=S` (stereo partly drawn): the IC50 was 582 nM.

Regarding `CC(C1CC2CCC1C2)n1c(SCCc2ccccn2)nnc1-c1ccco1` (stereo not drawn), the half-maximal inhibitory concentration (IC50) is 3090 nM.

As for `CC(C1CC2CCC1C2)n1c(SCCN2CCOCC2)nnc1-c1ccco1` (stereo not drawn), the “flux ratio, lower = inhibition” value is “inactive”.

With `CC(C1CCN(C)CC1)n1c(-c2ccco2)n[nH]c1=S` (stereo not drawn), the “flux ratio, lower = inhibition” value is “inactive”.

As to `COc1cccc(CCSc2nnc(-c3ccco3)n2C(C)C2CC3CCC2C3)c1` (stereo not drawn), the IC50 is 1190 nM.

`CCCC(=O)C1CCN(c2ncnc3c2CN(C(=O)c2ccc(-c4ccccc4)cc2)CC3)CC1`: the half-inhibitory concentration (IC50) is 141 nM.

Turning to `COc1cccc(-c2n[nH]c(=S)n2[C@H](C)[C@@H]2CC3CC[C@H]2C3)c1`, the concentration for half-maximal inhibition (IC50) was 467 nM.

For the compound `COc1ccc(NC(=O)CSc2nnc(-c3ccco3)n2C(C)C2CC3CCC2C3)cc1OC` (stereo not drawn), the 50% inhibitory concentration (IC50) is 18300 nM.

On to `CC(C1CC2CCC1C2)n1c(-c2ccco2)nn(CCc2ccncc2)c1=S` (stereo not drawn), for which the IC50 is 223 nM.

Turning to `C[C@H]([C@@H]1CC2CC[C@H]1C2)n1c(-c2ccco2)n[nH]c1=S`, the IC50 was 53 nM.

Consider `C[C@H](C1CCCCC1)n1c(-c2ccsc2)n[nH]c1=S`, for which the IC50 was 428 nM.

In the case of `COc1cccc(-c2nnc(SSc3nnc(-c4cccc(OC)c4)n3C(C)C3CC4CCC3C4)n2C(C)C2CC3CCC2C3)c1` (stereo not drawn), the IC50 was 28000 nM.

In the case of `COc1ccc(CC(=O)NCc2ccccc2-c2ccccc2C(=O)NCc2ccc(F)cc2F)cc1`, the IC50 was 3200 nM.

`C[C@H]([C@@H]1CC2CC[C@H]1C2)n1c(-c2ccccc2F)n[nH]c1=S`: the concentration for half-maximal inhibition (IC50) is 169 nM.

On to `CC([C@@H]1CC2CC[C@H]1C2)n1c(-c2ccsc2)n[nH]c1=S` (stereo partly drawn), for which the IC50 is 180 nM.

`CC(C1CC2CCC1C2)n1c(SCCc2cccc(O)c2)nnc1-c1ccco1` (stereo not drawn): the IC50 was 1830 nM.

As to `C[C@H](C1CCCCC1)n1c(-c2ccccc2F)n[nH]c1=S`, the IC50 was 683 nM.

`C[C@@H]([C@@H]1CC2CC[C@H]1C2)n1c(-c2ccco2)n[nH]c1=S`: the IC50 is 181 nM and 128 nM.
